The source of these data is PMC11265520 (RSC Advances, 2024).

The test system of one data set is HL-60. The experiment in a line: Antiproliferative assay, HL-60. Type of data set: cell-based. Particulars: Homo sapiens, HL-60, read-out: IC50 HL-60.
Another data set deals with DND-41. The experiment in a line: Antiproliferative assay, DND-41. Type of data set: cell-based. Particulars: Homo sapiens, DND41, read-out: IC50 DND-41.
The next data set has as its target hCA IX (Homo sapiens, UniProt Q16790). The data set is described as follows: biochemical. Type of data set: biochemical.
The next data set concerns HCT-116. The data set is described as follows: Antiproliferative assay, HCT-116. Particulars: Homo sapiens, HCT-116, read-out: IC50 HCT-116. Format: cell-based.
In a further data set the test system is K562. The data set is described as follows: Antiproliferative assay, K562. To be noted: Homo sapiens, K562, read-out: IC50 K562. Format: cell-based.
Data set [1] deals with panel of tumor cell lines. The experiment in a line: Antiproliferative activity over the panel of tumor cell lines. Format: cell-based, human. To be noted: for IC50: Homo sapiens.
Another data set has as its target hCA I (Homo sapiens, UniProt P00915). The data set is described as follows: Stopped flow CO2 hydrase assay, hCA I. Format: biochemical.
The next data set concerns the target hCA XII (Homo sapiens, UniProt O43570). The experiment in a line: Stopped flow CO2 hydrase assay, hCA XII. Format: biochemical.
For a further data set, the target named is hCA II (Homo sapiens, UniProt P00918). The data set is described as follows: Stopped flow CO2 hydrase assay, hCA II. Type of data set: biochemical.
Data set [2] deals with breast cancer cells MCF-7. The data set is described as follows: MTT antiproliferative assay, MCF-7 under normoxia and hypoxia. Type of data set: cell-based, human. To be noted: for IC50: Homo sapiens; for HCR, hypoxic cytotoxicity ratio: IC50(N)/IC50(H): MCF-7. Put shortly: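 MTT assay on MCF-7 cells grown in high-glucose DMEM with 10% FBS, penicillin and streptomycin at 37 °C and 5% CO2. Cells were seeded at 40 000 per well, and test compound (10 mM DMSO stock) was added after 24 h; controls got solvent. Cells were kept under normoxia (21% O2) or hypoxia (1% O2). IC50 is mean ± S.D. of 3 experiments; HCR = IC50(N)/IC50(H).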
Background: Formazan colour is commonly taken as a measure of viable cells.

The next data set relates to LN229. The experiment in a line: Antiproliferative assay, LN229. Type of data set: cell-based. Particulars: Homo sapiens, LN-229, read-out: IC50 LN229.
Another data set has as its system Capan-1. The experiment in a line: Antiproliferative assay, Capan-1. Type of data set: cell-based. Particulars: Homo sapiens, CAPAN-1, read-out: IC50 Capan-1.
The subject of the next data set is NCI-H1975. The data set is described as follows: Antiproliferative assay, NCI-H1975. Format: cell-based. Particulars: Homo sapiens, NCI-H1975, read-out: IC50 NCI-H1975.
In the next data set the test system is Z138. The experiment in a line: Antiproliferative assay, Z138. Type of data set: cell-based. To be noted: Homo sapiens, Z-138, read-out: IC50 Z138.
For another data set, the system named is A431 skin cancer cells. The experiment in a line: MTT assay, A431 cells in normoxia and hypoxia. Format: cell-based. Particulars: for IC50: Homo sapiens, A-431, 72 h. Put shortly:
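A431 cells were cultured in high-glucose DMEM with 10% FBS and penicillin/streptomycin at 37 °C and 5% CO2, then seeded at 35 000 per well. After 24 h, test compound from a 10 mM DMSO stock was added, with solvent-only controls. Incubation lasted 72 h under normoxia or hypoxia (1% O2). Viability was read by MTT, with IC50 from the concentration-response curve.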

For data set [3], the system named is CA IX and cleaved PARP expression in A431 cells. The experiment in a line: Immunoblotting of CA IX and cleaved PARP in A431 cells under hypoxia. To be noted: 24 h. Format: cell-based. A digest of the protocol: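 A431 cells grew 24 h, then received test compound or tirapazamine reference (30 μM) in fresh medium and were held 24 h in hypoxia; the control stayed in normoxia. Lysis buffer: Tris-HCl pH 7.5, Igepal, NaCl, EDTA, DTT, PMSF, orthovanadate, protease inhibitors. Protein was measured by Bradford. Blots: 10% reducing SDS-PAGE, nitrocellulose, milk/TBS-Tween block, primary antibodies overnight at 4 °C, GAPDH loading control, HRP anti-rabbit, ECL.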
(Immunoblotting shows a protein as a band on a membrane.)

SMILES strings stand for the structures. Read-outs that look alike come from different tables or passages of the source.

Chain of hCA XII (O43570 25-354): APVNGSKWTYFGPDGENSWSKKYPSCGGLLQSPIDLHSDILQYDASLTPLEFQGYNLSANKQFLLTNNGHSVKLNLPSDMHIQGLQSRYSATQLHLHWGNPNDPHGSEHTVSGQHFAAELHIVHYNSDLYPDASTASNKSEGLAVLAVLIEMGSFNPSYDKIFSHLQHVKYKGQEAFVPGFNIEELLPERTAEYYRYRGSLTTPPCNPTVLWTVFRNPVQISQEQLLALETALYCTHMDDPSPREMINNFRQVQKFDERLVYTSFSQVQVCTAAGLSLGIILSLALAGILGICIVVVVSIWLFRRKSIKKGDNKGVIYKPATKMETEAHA
Chain of hCA I (P00915 whole entry): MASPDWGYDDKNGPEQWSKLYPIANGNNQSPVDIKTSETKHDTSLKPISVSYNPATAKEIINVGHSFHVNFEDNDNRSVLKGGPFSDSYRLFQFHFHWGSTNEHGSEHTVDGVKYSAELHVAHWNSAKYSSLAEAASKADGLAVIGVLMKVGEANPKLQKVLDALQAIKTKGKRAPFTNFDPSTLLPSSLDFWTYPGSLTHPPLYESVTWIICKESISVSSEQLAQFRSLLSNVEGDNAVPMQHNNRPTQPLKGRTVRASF

A word on the IC50: it is the concentration needed to halve the response being measured. As a reminder, the Ki is a dissociation constant, usually derived from enzyme kinetics or from competition with a known ligand. The low end stands for a stronger hold on the target, the high end for a looser hold on the target. Turning to `NS(=O)(=O)c1ccc2c(c1)[n+]([O-])c(C(F)(F)F)c(C(=O)c1ccccc1)[n+]2[O-]` [Compound 7h, 2-Benzoyl-6-sulfamoyl-3-(trifluoromethyl)quinoxaline 1,4-dioxide], the half-maximal inhibitory concentration (IC50) in the data set with HL-60 is 1800 ± 100 nM; in the data set on DND-41 it was 2100 ± 200 nM; in the data set with HCT-116, 1300 ± 80 nM; in the data set with K562 it was 1900 ± 200 nM; in data set [1] (read-out: IC50 range over the tested tumor cell lines), 1300 to 2100 nM; in [1] (read-out: IC50 range, all cell lines), 1100 to 2100 nM. Further, the IC50 stood at 800 ± 50 nM in [2] (MCF7, read-out: IC50 H); 1100 ± 100 nM in [2] (MCF7, read-out: IC50 N); 1400 ± 30 nM with LN229; 1400 ± 70 nM in the data set with Capan-1; 1900 ± 100 nM in the data set on NCI-H1975; 1900 ± 100 nM in the data set with Z138. Further, the Ki at hCA IX was more than 10000 nM; at hCA I, 51.5 ± 3.2 nM; at hCA XII, 143 ± 11 nM; on hCA II, 4.8 ± 0.3 nM. For the same compound, the “higher activity compared to other analogs” value in data set [1] (against most tumor cells) is recorded as 1.5–20 times. Also, the “HCR, hypoxic cytotoxicity ratio: IC50(N)/IC50(H)” value (“HCR, hypoxic cytotoxicity ratio” for short) in data set [2] is given as 1.4.
Take `CC(=O)c1c(C)[n+]([O-])c2cc(S(N)(=O)=O)ccc2[n+]1[O-]` [Compound 7g, 2-Acetyl-3-methyl-6-sulfamoylquinoxaline 1,4-dioxide]: the IC50 in the data set on HL-60 was 85900 ± 4300 nM; in the data set on DND-41, 66900 ± 3300 nM; with A431 skin cancer cells (read-out: IC50 A431, hypoxia), approximately 11000 nM; in the data set on A431 skin cancer cells (read-out: IC50 A431, normoxia), more than 50000 nM; in the data set with HCT-116 it was 69600 ± 3500 nM; in the data set with K562, 94800 ± 4700 nM. Further, the IC50 in data set [2] (MCF7, read-out: IC50 H) is 6900 ± 300 nM; in data set [2] (MCF7, read-out: IC50 N), 7100 ± 200 nM; in the data set with LN229, more than 100000 nM; in the data set on Capan-1, 38300 ± 1900 nM; in the data set with NCI-H1975, 66100 ± 3300 nM; in the data set with Z138, 44300 ± 2200 nM. Besides, the Ki was 42.2 ± 4 nM on hCA IX, 65.7 ± 2.4 nM on hCA I, 240 ± 13 nM at hCA XII and 7.4 ± 0.2 nM on hCA II. For the same compound, the “decrease in cell survival” value in the data set on A431 skin cancer cells (A431, 50 μM, normoxia, 72 h) is “approximately 40%”. In addition, in data set [1] (Table 4 cell lines), the “decrease in activity compared to 2-ethoxycarbonyl analogue 7f” value was 2–25 fold. In [2], the “HCR, hypoxic cytotoxicity ratio” value turned out to be 1.1. Also, the “CA IX expression” value in [3] is on record as “dose-dependent reduction in CA IX expression”. Besides, the “cleaved PARP (marker of apoptosis)” value in [3] is “accumulation of cleaved PARP”.
Take `N#Cc1c(-c2ccc(Cl)cc2)[n+]([O-])c2cc(S(N)(=O)=O)ccc2[n+]1[O-]` [Compound 7b, 3-(4-Chlorophenyl)-6-sulfamoylquinoxaline-2-carbonitrile 1,4-dioxide]: the IC50 in the data set on HL-60 stood at 2000 ± 100 nM; in the data set on DND-41 it was 5400 ± 300 nM; in the data set with HCT-116, 34300 ± 1700 nM; in the data set with K562 it was 29700 ± 1500 nM; in data set [2] (MCF7, read-out: IC50 H) it was 800 ± 200 nM; in data set [2] (MCF7, read-out: IC50 N), 1800 ± 200 nM. Besides, the IC50 in the data set on LN229 worked out at 24000 ± 1200 nM; in the data set with Capan-1 it was 1800 ± 100 nM; with NCI-H1975, 13900 ± 700 nM; in the data set on Z138, 2500 ± 200 nM. Moreover, the Ki was determined as 429 ± 21 nM on hCA IX, 53.7 ± 1.5 nM at hCA I, 178 ± 9 nM at hCA XII and 5.1 ± 0.3 nM on hCA II. In addition, the “enhancement of cytotoxicity compared to unsubstituted analogue 7a” value in data set [1] (all tested cell lines except DND-41) is given as 1.2 to 6.8 times. In addition, in data set [2], the “HCR, hypoxic cytotoxicity ratio” value amounted to 2.2.
